The values that follow come from PMC3983356 (The Journal of Physical Chemistry. B, 2014).

Values joined by “and” are separate entries in the source; they are usually repeats but may differ in a detail not shown here. Identical values can stand only once. Like-named read-outs stand apart in the source and are kept apart here.

Data set [1] relates to HEK 293A cells. In words: Ensemble whole cell patch clamp. It is filed as cell-based. Conditions: for change in membrane conductivity compared to ECS controls: 0.004 and 0.04 mM SDS, 0.0001 and 0.001 mM CTAB; for concentration at which increased membrane permeability is induced: current change 900 s after exposure, superfusion. For orientation: Patch clamp records ionic current or voltage across a cell membrane.

The subject of data set [2] is HEK 293A cells. In words: Fluorescence microscopy of patched cells. Conditions: ORB at all three concentrations, 10 min. It is filed as cell-based.
The test system of the next data set is HEK293A cells. In words: XTT assay. It is filed as cell-based. The settings on record: 20 min. In short, it runs like this: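 HEK293A cells were seeded at 100000 cells/well and incubated overnight at 37 °C, 5% CO2. Cells were exposed 20 min to test compound in ECS, or to ECS alone, then the supernatant was replaced with PBS. XTT reagent (solution A:B, 50:1) was added and incubated 2 h at 37 °C. A490 minus A690 was read, and % viability was expressed relative to ECS-treated cells.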

The subject of data set [3] is HEK 293A cells. It is filed as cell-based. Conditions: for reversal of increased conductivity at end of experiment (600 s): 0.2 mM SDS 30 s exposure, 0.1 mM CTAB 10 s, 0.137 mM ORB 10 s; for reversibility of increased permeability induced within 10 s of exposure: 0.2 mM SDS, 0.1 mM CTAB, 0.137 mM ORB, 15 min after exposure. In short, it runs like this: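 IonFlux 16 whole-cell patch clamp of HEK 293A cells in ECS at sub-solubilising test concentrations, applied for 10, 30 or 300 s. Exposure was followed by ECS perfusion for 900 s. Membrane current was tracked for reversal. Controls were ECS alone or ECS + 5% DMSO, the vehicle for the rhodamine lipid probe.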

In data set [4] the test system is HEK 293A cells. In kind it is cell-based. The settings on record: for Dw ± standard error (detergent in water, intercept): quiescent, onset of increased permeability; for partition constant K [lower bound, upper bound]: range from error in Rb and intercept. The procedure, abridged: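 HEK 293A cells (passages 12–17) detached with detachin, rested in serum-free medium, then 1.5, 5, 10 or 15 million cells in ECS incubated 15 min with graded detergent. Cells were pelleted at 1000 rpm, resuspended in ECS and patched on an IonFlux 16 ensemble whole-cell system with K-aspartate intracellular solution. Time-averaged current over the first 4 min served as the permeability read-out. Detergent giving a 1 nA rise ×15 estimated the onset. Onset concentration vs lipid concentration was fitted linearly: slope Rb, intercept Dw.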

Data set [5] can be described thus: Critical micelle concentration by DPH fluorimetric method. In kind it is physicochemical. In short, it runs like this:
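Fluorimetric CMC determination: 10 μL of 1 mM diphenylhexatriene (DPH) in tetrahydrofuran added to test detergent serially diluted in ECS (pH 7.45, HEPES-buffered saline with glucose). Excitation 358 nm, emission scanned 400–500 nm. CMC taken at the sharp rise in fluorescence as DPH enters micelles.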

The conditions of data set [6]: POPC vesicles; cited from earlier work.
For data set [7] the following is noted: POPC/POPG vesicles; cited from earlier work.
The conditions of data set [8]: depending on size, composition of vesicles and temperature; cited from earlier work.
Data set [9] has as its system HEK 293A cells. In words: Quiescent partitioning experiment with trypan blue assay. It is filed as cell-based. Conditions: range from error estimate. In short, it runs like this:
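Cationic detergent only. HEK 293A cells in ECS were pretreated 15 min with graded detergent concentrations as in the patch-clamp partitioning protocol. Trypan blue exclusion, not patch clamp, served as the membrane-permeability marker. Onset concentration was plotted against cellular lipid concentration and fitted linearly (slope Rb, intercept Dw). K was derived from R and Dw and reported as a range.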

[10] abbreviates: 0.2 and 2 mM SDS, 0.1, 1 and 10 mM CTAB, 0.035, 0.14 and […] ORB.
The mark [11] stands for this setting: 2 mM SDS, 1 and 10 mM CTAB, 1.37 mM ORB.
[12] abbreviates: 0.004–0.2 mM SDS, 0.001–0.1 mM CTAB, 0.0137–0.137 mM ORB.
[13] abbreviates: 0.004–0.04 mM SDS, 0.0001–0.001 mM CTAB.

Consider `CCCCCCCCCCCCCCCCCCOC(=O)c1ccccc1-c1c2ccc(=[N+](CC)CC)cc-2oc2cc(N(CC)CC)ccc12.[Cl-]` [ORB, octadecyl rhodamine B], for which the “change in membrane current compared to controls” value in the data set with HEK 293A cells [1] (0.014 (0.0137) mM ORB) is listed as “significantly different from the ECS control but not 0.007 mM ORB”. The “change in membrane current compared to ECS controls” value in the data set with HEK 293A cells [1] (setting [10]) is listed as “increased the membrane current significantly”. The “state of cells after ORB exposure (ORB fluorescence)” value with HEK 293A cells [2] is “fluorescent and intact”. Besides, the “metabolic activity of exposed cells (XTT)” value (shortened to “metabolic activity”) in the data set with HEK293A cells (setting [11]) is listed as “reduced metabolic activity”. In the data set on HEK293A cells (setting [12]), the “metabolic activity” value is “do not show a loss in metabolic activity”. In the data set on HEK 293A cells [3], the “reversal of increased conductivity at end of experiment (600 s)” value (from here on “reversal of increased conductivity”) is on record as “not reversed” and the “reversibility of increased permeability induced within 10 s of exposure” value is given as “not reversible for over 15 min”. Moreover, in the data set with HEK 293A cells [4], the “Dw ± standard error (detergent in water, intercept)” value (“Dw ± standard error” for short) is listed as 7.3 ± 3.1 and the “partition constant K [lower bound, upper bound]” value is on record as 24000–99000 M^–1.

`CCCCCCCCCCCCOS(=O)(=O)[O-].[Na+]` [SDS, sodium dodecyl sulfate]: the “critical micelle concentration (CMC) in ECS” value in data set [5] is 0.8 to 1 mM and ~0.8 mM. In data set [5], the CMC in water lay in the range of 6 to 8 mM. In the data set on HEK 293A cells [1] (0.2 mM SDS), the “duration of initial change in current” value was 3 to 4 s. For the same compound, the “duration of subsequent slow current increase” value in the data set with HEK 293A cells [1] (0.2 mM SDS) was found to be 67 ± 25 s. Further, the “current reached at the end of 15 min” value in the data set with HEK 293A cells [1] (0.2 mM SDS, total current of 20 cells) is listed as about 50 nA. The “time of onset of current increase after compound release” value in the data set with HEK 293A cells [1] (0.2 mM SDS, 0.1 mM CTAB) is 2 to 3 s; with HEK 293A cells [1] (2 mM SDS, 1 mM CTAB) it was 1 s. The “group of current traces” value with HEK 293A cells [1] (0.2 mM SDS, 0.1–10 mM CTAB) came to 2; in the data set with HEK 293A cells [1] (2 mM SDS) it was 3; in the data set with HEK 293A cells [1] (setting [13]) it was 1. In the data set on HEK 293A cells [1] (2 mM SDS), the final current level result is listed as “eventually reached open channel current levels”. For the same compound, the “time to reach open channel current” value in the data set with HEK 293A cells [1] (2 mM SDS, except one trace that took 871 s) is on record as 120 ± 61 s. Also, the “change in membrane conductivity compared to ECS controls” value in the data set with HEK 293A cells [1] is listed as “does not result in an increase in conductivity”. Moreover, the “time within which large and sudden increase in conductivity occurs” value in the data set on HEK 293A cells [1] (0.2 and 2 mM SDS) lay within 1 to 3 s. Also, in the data set on HEK 293A cells [1] (setting [10]), the “change in membrane current compared to ECS controls” value is “initial sharp increase in current”. Besides, in the data set on HEK 293A cells [1], the “concentration at which increased membrane permeability is induced” value worked out at 200 µM. Besides, the “metabolic activity” value in the data set with HEK293A cells (setting [11]) is “reduced metabolic activity”; in the data set on HEK293A cells (setting [12]) it was “do not show a loss in metabolic activity”. The “reversal of increased conductivity” value in the data set on HEK 293A cells [3] is “not reversed”. Also, the “reversibility of increased permeability induced within 10 s of exposure” value in the data set with HEK 293A cells [3] was “not reversible for over 15 min”. The “Dw ± standard error” value with HEK 293A cells [4] was found to be 29 ± 10. Moreover, the “partition constant K [lower bound, upper bound]” value in the data set with HEK 293A cells [4] is 16300–39200 M^–1. In addition, the “partition constant K” value in data set [6] is listed as 33000 M^–1; in [7] it was 37000 M^–1; in data set [8], 12500 to 70000 M^–1.

`CCCCCCCCCCCCCCCC[N+](C)(C)C` [CTAB, cetyltrimethylammonium bromide]: the “critical micelle concentration (CMC) in ECS” value in data set [5] is 0.03 to 0.06 mM and ~0.06 mM. Also, the CMC in water in data set [5] was in the range of 1 to 2 mM. In addition, the “current eventually reached as fraction of open channel current” value in the data set on HEK 293A cells [1] (0.01 mM CTAB) is 1/3. Further, the “change in membrane current compared to ECS controls” value in the data set with HEK 293A cells [1] (0.01 mM CTAB (below CMC)) is listed as “slow increase in current”; in the data set on HEK 293A cells [1] (setting [10]), “rapid increase in membrane current”. Moreover, the “time of onset of current increase after compound release” value in the data set with HEK 293A cells [1] (0.2 mM SDS, 0.1 mM CTAB) was 2 to 3 s and 1 to 3 s; in the data set on HEK 293A cells [1] (2 mM SDS, 1 mM CTAB), 1 s; in the data set on HEK 293A cells [1] (10 mM CTAB) it was 1 s. Moreover, the “group of current traces” value is given as 2 in the data set on HEK 293A cells [1] (0.2 mM SDS, 0.1–10 mM CTAB) and 1 in the data set with HEK 293A cells [1] (setting [13]). For the same compound, the “change in membrane conductivity compared to ECS controls” value in the data set with HEK 293A cells [1] was “did not cause a change in conductance”. In addition, the “concentration at which increased membrane permeability is induced” value in the data set with HEK 293A cells [1] was 10 µM. Besides, the entries for the “metabolic activity” value in the data set with HEK293A cells (setting [11]) and in the data set on HEK293A cells (setting [12]) were “reduced metabolic activity” and “do not show a loss in metabolic activity”, respectively. The “reversal of increased conductivity” value with HEK 293A cells [3] is “not reversed”. Also, the “reversibility of increased permeability induced within 10 s of exposure” value in the data set on HEK 293A cells [3] is “not reversible for over 15 min”. Moreover, the “Dw ± standard error” value in the data set with HEK 293A cells [4] was found to be 4.2 ± 2.8. Also, the “partition constant K [lower bound, upper bound]” value in the data set with HEK 293A cells [4] is given as 29000–476000 M^–1. Moreover, the “partition constant K range (trypan blue assay)” value with HEK 293A cells [9] was 37000 to 67000 M^–1. Moreover, the “partition constant K” value in data set [6] was 350000 M^–1.
